Measurements as given in ChEMBL document CHEMBL1148708, “4-amino-5-substituted-3(2H)-pyridazinones as orally active antinociceptive agents: synthesis and studies on the mechanism of action” (2007).

Assays:
Assay type in all cases: functional
Mus musculus [1] = organism: Mus musculus; assay: Effect on Swiss albino mouse assessed as decrease in number of falls in 30 sec after 30 mins of treatment by Rota-Rod test
How it was run: (§1)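 Rotarod test in mice: falls from the rotating rod counted over 30 s, before treatment and at 15, 30 and 45 min after oral dosing. CMC vehicle controls.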

Rattus norvegicus [2] = organism: Rattus norvegicus; assay: Increase in noradrenaline release in Sprague-Dawley rat cerebral cortex after 30 mins by microdialysis technique
How it was run: (§2)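 Rat cerebral cortex microdialysis under chloral hydrate anesthesia (400 mg/kg) in a stereotaxic frame, using a vertical concentric probe perfused with solution containing MgCl₂ and 4 mM KCl. About 18 h after surgery, dialysate collected every 20 min and stored at -80 °C. Noradrenaline measured by HPLC with electrochemical detection. Release expressed against a baseline averaged from three samples taken just before drug dosing.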

Mus musculus [3] = organism: Mus musculus; assay: Effect on Swiss albino mouse assessed as decrease in number of falls in 30 sec after 15 mins of treatment by Rota-Rod test; how it was run: as §1
Mus musculus [4] = organism: Mus musculus; assay: Effect on Swiss albino mouse assessed as decrease in number of falls in 30 sec after 45 mins of treatment by Rota-Rod test; how it was run: as §1
Mus musculus [5] = organism: Mus musculus; assay: Antinociceptive activity in Swiss albino mouse assessed as reduction of number of writhing after 30 mins relative to control
How it was run: (§3)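 Writhing counted in the mouse abdominal constriction test after a chemical noxious stimulus. Compounds given per os 30 min before testing. Controls received CMC vehicle. Activity expressed as reduction in number of writhes versus controls.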

Mus musculus [6] = assay: Effect on Swiss albino mouse assessed as decrease in number of falls in 30 sec at 10 mg/kg, po after 15 mins by Rota-Rod test; how it was run: as §1
Mus musculus [7] = assay: Antinociceptive activity in Swiss albino mouse assessed as number of writhing in presence of yohimbine at 10 mg/kg, po after 30 mins relative to control
How it was run: (§4)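 Mouse abdominal constriction (writhing) test with a chemical pain stimulus. Test drugs given orally 30 min before the test. Yohimbine given at 3 mg kg^-1 ip as α2-adrenoceptor antagonist pretreatment. Writhes counted and compared with CMC vehicle controls. Values are the mean of at least two experiments.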

Mus musculus [8] = assay: Effect on Swiss albino mouse assessed as decrease in number of falls in 30 sec at 10 mg/kg, po after 30 mins by Rota-Rod test; how it was run: as §1
Rattus norvegicus [9] = assay: Increase in noradrenaline release in Sprague-Dawley rat cerebral cortex at 10 mg/kg, po after 30 mins by microdialysis technique; how it was run: as §2
Mus musculus [10] = assay: Antinociceptive activity in Swiss albino mouse assessed as reduction of number of writhing at 10 mg/kg, po after 30 mins relative to control; how it was run: as §3
Mus musculus [11] = assay: Effect on Swiss albino mouse assessed as decrease in number of falls in 30 sec at 10 mg/kg, po after 45 mins by Rota-Rod test; how it was run: as §1
Mus musculus [12] = assay: Effect on Swiss albino mouse assessed as decrease in number of falls in 30 sec at 3 mg/kg, po after 45 mins by Rota-Rod test; how it was run: as §1
Mus musculus [13] = assay: Effect on Swiss albino mouse assessed as decrease in number of falls in 30 sec at 3 mg/kg, po after 15 mins by Rota-Rod test; how it was run: as §1
Mus musculus [14] = assay: Antinociceptive activity in Swiss albino mouse assessed as number of writhing in presence of yohimbine at 3 mg/kg, po after 30 mins relative to control; how it was run: as §4
Mus musculus [15] = assay: Antinociceptive activity in Swiss albino mouse assessed as reduction of number of writhing at 3 mg/kg, po after 30 mins relative to control; how it was run: as §3
Mus musculus [16] = assay: Effect on Swiss albino mouse assessed as decrease in number of falls in 30 sec at 3 mg/kg, po after 30 mins by Rota-Rod test; how it was run: as §1
Mus musculus [17] = assay: Effect on Swiss albino mouse assessed as decrease in number of falls in 30 sec at 20 mg/kg, po after 30 mins by Rota-Rod test; how it was run: as §1
Mus musculus [18] = assay: Effect on Swiss albino mouse assessed as decrease in number of falls in 30 sec at 20 mg/kg, po after 45 mins by Rota-Rod test; how it was run: as §1
Mus musculus [19] = assay: Antinociceptive activity in Swiss albino mouse assessed as reduction of number of writhing at 20 mg/kg, po after 30 mins relative to control; how it was run: as §3
Mus musculus [20] = assay: Antinociceptive activity in Swiss Albino mouse assessed as number of writhing in presence of yohimbine at 20 mg/kg, po after 30 mins relative to control; how it was run: as §4
Mus musculus [21] = assay: Effect on Swiss albino mouse assessed as decrease in number of falls in 30 sec at 20 mg/kg, po after 15 mins by Rota-Rod test; how it was run: as §1
Rattus norvegicus [22] = assay: Increase in noradrenaline release in Sprague-Dawley rat cerebral cortex at 30 mg/kg, po after 30 mins by microdialysis technique; how it was run: as §2
Mus musculus [23] = assay: Antinociceptive activity in Swiss albino mouse assessed as reduction of number of writhing at 30 mg/kg, po after 30 mins relative to control; how it was run: as §3
Mus musculus [24] = assay: Effect on Swiss albino mouse assessed as decrease in number of falls in 30 sec at 30 mg/kg, po after 45 mins by Rota-Rod test; how it was run: as §1
Mus musculus [25] = assay: Antinociceptive activity in Swiss albino mouse assessed as number of writhing in presence of yohimbine at 30 mg/kg, po after 30 mins relative to control; how it was run: as §4
Mus musculus [26] = assay: Effect on Swiss albino mouse assessed as decrease in number of falls in 30 sec at 30 mg/kg, po after 30 mins by Rota-Rod test; how it was run: as §1
Mus musculus [27] = assay: Effect on Swiss albino mouse assessed as decrease in number of falls in 30 sec at 30 mg/kg, po after 15 mins by Rota-Rod test; how it was run: as §1
Rattus norvegicus [28] = assay: Increase in noradrenaline release in Sprague-Dawley rat cerebral cortex at 3 mg/kg, po after 30 mins by microdialysis technique; how it was run: as §2
Rattus norvegicus [29] = assay: Increase in noradrenaline release in Sprague-Dawley rat cerebral cortex at 20 mg/kg, po after 30 mins by microdialysis technique; how it was run: as §2

## CC(=O)[O-].O=CC(O)C(O)C(O)C(O)CO.[Na+] (stereo not given)
Mus musculus [1]
  Activity: 3
Rattus norvegicus [2]
  Activity: 100%
Mus musculus [3]
  Activity: 3.6
Mus musculus [4]
  Activity: 2.2
Mus musculus [5]
  Activity: 33.2

## Cc1nc(-c2c(-c3ccccc3)nn(C)c(=O)c2N)cs1
Mus musculus [6]
  Activity: 3.8
Mus musculus [7]
  Activity: 33.6
Mus musculus [8]
  Activity: 2.7
Rattus norvegicus [9]
  Activity: 181.3%
Mus musculus [10]
  Activity: 14.7
Mus musculus [11]
  Activity: 2

## C=Cc1c(-c2ccccc2)nn(C)c(=O)c1NCC
Mus musculus [12]
  Activity: 1.9
Mus musculus [13]
  Activity: 3.4
Mus musculus [14]
  Activity: 28.1
Mus musculus [15]
  Activity: 17.4
Mus musculus [16]
  Activity: 2.3

## C=Cc1c(-c2ccccc2)nn(CCCC)c(=O)c1NC
Mus musculus [17]
  Activity: 3.3
Mus musculus [18]
  Activity: 2.5
Mus musculus [19]
  Activity: 21.6
Mus musculus [20]
  Activity: 31.9
Mus musculus [21]
  Activity: 4

## Cc1nn(C)c(=O)c(N)c1-c1ccn(C)n1
Rattus norvegicus [22]
  Activity: 188.5%
Mus musculus [23]
  Activity: 15.9
Mus musculus [24]
  Activity: 1.8
Mus musculus [25]
  Activity: 31.7
Mus musculus [26]
  Activity: 2.6
Mus musculus [27]
  Activity: 3.9

## Cn1nc(-c2ccccc2)c(-c2cc[nH]n2)c(N)c1=O
Mus musculus [12]
  Activity: 2.3
Mus musculus [13]
  Activity: 3.7
Rattus norvegicus [28]
  Activity: 168.4%
Mus musculus [14]
  Activity: 26.5
Mus musculus [15]
  Activity: 15.9
Mus musculus [16]
  Activity: 2.8

## C=Cc1c(-c2ccncc2)nn(CCCC)c(=O)c1N
Mus musculus [19]
  Activity: 35.3
Rattus norvegicus [29]
  Activity: 97.5%

## C=Cc1c(C)nn(CCCC)c(=O)c1N
Mus musculus [19]
  Activity: 36.7
Rattus norvegicus [29]
  Activity: 95.9%

## C=Cc1c(-c2cccs2)nn(CCCC)c(=O)c1N
Mus musculus [19]
  Activity: 25.2

## C=Cc1c(-c2ccc(F)cc2)nn(CCCC)c(=O)c1N
Mus musculus [19]
  Activity: 33.6

## C=Cc1c(-c2ccc(F)cc2)nn(C)c(=O)c1N
Mus musculus [19]
  Activity: 27.2

## C=Cc1c(C2CCCC2)nn(C)c(=O)c1N
Mus musculus [10]
  Activity: 27.7

## C=Cc1c(C2CCCCC2)nn(C)c(=O)c1N
Mus musculus [6]
  Activity: 4.1
Mus musculus [7]
  Activity: 32.5
Mus musculus [8]
  Activity: 3.4
Rattus norvegicus [9]
  Activity: 182.1%
Mus musculus [10]
  Activity: 14.4
Mus musculus [11]
  Activity: 2.9

## CCN(CC)c1c(-c2ccn(C)n2)c(-c2ccccc2)nn(C)c1=O
Mus musculus [19]
  Activity: 27.1

## Cc1nnc(-c2c(-c3ccccc3)nn(C)c(=O)c2N)o1
Mus musculus [12]
  Activity: 1.5
Mus musculus [13]
  Activity: 2.7
Mus musculus [14]
  Activity: 34.2
Mus musculus [15]
  Activity: 19.5
Mus musculus [16]
  Activity: 2.3

## C=Cc1c(-c2ccncc2)nn(C)c(=O)c1N
Mus musculus [17]
  Activity: 2.8
Mus musculus [18]
  Activity: 2.1
Mus musculus [19]
  Activity: 18.7
Mus musculus [20]
  Activity: 34.1
Mus musculus [21]
  Activity: 3.5

## C=Cc1c(-c2ccc(Br)cc2)nn(C)c(=O)c1N
Mus musculus [19]
  Activity: 35.7
Rattus norvegicus [29]
  Activity: 107%

## C=Cc1c(C)nn(C)c(=O)c1NC
Mus musculus [6]
  Activity: 3.7
Mus musculus [7]
  Activity: 32
Mus musculus [8]
  Activity: 2.5
Mus musculus [10]
  Activity: 17.6
Mus musculus [11]
  Activity: 2

## C=Cc1c(C)nn(C)c(=O)c1NCC
Mus musculus [6]
  Activity: 3.9
Mus musculus [7]
  Activity: 29
Mus musculus [8]
  Activity: 3.2
Rattus norvegicus [9]
  Activity: 176.2%
Mus musculus [10]
  Activity: 16.8
Mus musculus [11]
  Activity: 2.5

## Cn1ccc(-c2c(-c3ccccc3)nn(C)c(=O)c2N)n1
Mus musculus [12]
  Activity: 2.3
Mus musculus [13]
  Activity: 4.2
Rattus norvegicus [28]
  Activity: 190.1%
Mus musculus [14]
  Activity: 31.1
Mus musculus [15]
  Activity: 13.6
Mus musculus [16]
  Activity: 3.1

## CCNc1c(-c2ccn(C)n2)c(-c2ccccc2)nn(C)c1=O
Mus musculus [17]
  Activity: 1.8
Mus musculus [18]
  Activity: 2.1
Mus musculus [19]
  Activity: 14.1
Rattus norvegicus [29]
  Activity: 173.7%
Mus musculus [20]
  Activity: 29.6
Mus musculus [21]
  Activity: 2.6

## C=Cc1c(-c2cccs2)nn(C)c(=O)c1N
Mus musculus [19]
  Activity: 30.2

## COC(=O)[C@@H]1[C@H]2C[C@H]3c4[nH]c5ccccc5c4CCN3C[C@@H]2CC[C@@H]1O [YOHIMBINE]
Mus musculus [14]
  Activity: 31.7
